# Measured values gathered from unrelated publications.
# Protocols differ between the studies behind these lines.
# Target: Ankyrin repeat and protein kinase domain-containing protein 1 (ANKK1, Homo sapiens, UniProt Q8NFD2)
# One construct used (Q8NFD2 1-765): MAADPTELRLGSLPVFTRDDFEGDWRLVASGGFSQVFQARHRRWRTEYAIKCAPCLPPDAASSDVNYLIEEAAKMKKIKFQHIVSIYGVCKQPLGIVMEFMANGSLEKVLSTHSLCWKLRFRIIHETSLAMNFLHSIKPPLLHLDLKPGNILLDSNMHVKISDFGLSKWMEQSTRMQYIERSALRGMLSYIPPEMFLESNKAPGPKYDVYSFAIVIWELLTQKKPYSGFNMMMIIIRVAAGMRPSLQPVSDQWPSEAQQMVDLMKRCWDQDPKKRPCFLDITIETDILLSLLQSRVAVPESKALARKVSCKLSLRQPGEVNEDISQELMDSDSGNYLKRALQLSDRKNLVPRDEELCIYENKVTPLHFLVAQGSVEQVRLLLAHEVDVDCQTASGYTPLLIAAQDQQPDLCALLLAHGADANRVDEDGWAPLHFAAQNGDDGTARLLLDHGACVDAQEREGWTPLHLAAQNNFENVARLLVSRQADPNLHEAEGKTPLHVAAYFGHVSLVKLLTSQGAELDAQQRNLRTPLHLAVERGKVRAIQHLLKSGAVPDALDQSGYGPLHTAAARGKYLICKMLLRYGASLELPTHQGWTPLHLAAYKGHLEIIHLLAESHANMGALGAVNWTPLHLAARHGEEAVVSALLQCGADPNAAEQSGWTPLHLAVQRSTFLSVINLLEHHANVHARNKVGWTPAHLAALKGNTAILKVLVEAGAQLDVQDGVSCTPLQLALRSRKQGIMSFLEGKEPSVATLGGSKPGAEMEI
Structure (SMILES),test,conditions,remaining binding [%]
Cc1cnn2ncc(-c3ccnc(N(C)C)n3)c2c1,binding,1 µM,100
C[C@@H]1CN(c2cc(-c3n[nH]c4ccc(OC5(C)CC5)cc34)ncn2)C[C@H](C)O1,"cell-free assay, competition with immobilised ligand",0.1 µM,79
COc1cnc(Nc2cccc(S(N)(=O)=O)c2)nc1N1CCN(c2ccccc2)C(=O)C1,"binding, competition with immobilised ligand",1 µM,82
CN(C)c1nccc(-c2cnn3ncccc23)n1,binding,1 µM,100
CC1=C(C#N)C(c2ccc3c(c2)c(NC(=O)c2ccccc2C)nn3C)C(C#N)=C(C)N1,"cell-free assay, competition with immobilised ligand",1 µM,92
O=C(c1ccc(Nc2ncc(Cl)c(-c3cc4ccccc4s3)n2)cc1)N1CCC(N2CCCC2)CC1,"binding, competition with immobilised ligand",1 µM,62
CCN1CCN(Cc2ccc(C(=O)Nc3ccc(C)c(Oc4ccc5c(c4)CC(=O)N5)c3)cc2C(F)(F)F)CC1,"binding, competition with immobilised ligand",1 µM,100
C[C@@H](c1ccc(-n2cnc3c(N)ncnc32)cc1)N1CCc2nn(C)c(Cc3ccccc3)c2C1=O,"binding, competition with immobilised ligand",0.1 µM,85
c1cnn2ncc(-c3ccnc(N4CCC45COC5)n3)c2c1,binding,1 µM,72
O=C(NCCCN1CCOCC1)c1ccc(Nc2ncc(Cl)c(-c3ccc(Cl)s3)n2)cc1,"binding, competition with immobilised ligand",1 µM,77
c1ccc(N2CCN(Cc3nc4ccccc4[nH]3)CC2)nc1,"binding, competition with immobilised ligand",1 µM,100
Nc1ncc2c(n1)-c1c([nH]c3ccc(C#CC4CC4)cc13)CCCC2,"binding, competition with immobilised ligand",1 µM,85
O=c1nc(-c2ccccn2)sc2ccccc12,"binding, competition with immobilised ligand",1 µM,100
O=C(c1ccc(Nc2ncc(Cl)c(-c3ccc(Cl)s3)n2)cc1)N1CCC(N2CCCC2)CC1,"binding, competition with immobilised ligand",1 µM,61
O=C(NCC1CCOCC1)c1n[nH]cc1NC(=O)c1c(F)cccc1F,"binding, competition with immobilised ligand",1 µM,66
F[C@@H]1CCN(c2nccc(-c3cnn4ncccc34)n2)C1,binding,1 µM,100
C=CC(=O)N1CCC(C(=O)NCC(=O)N2CCN(c3nc(-c4cnc(N)nc4C(F)F)nc(N4CCOCC4)n3)CC2)CC1,"binding, competition with immobilised ligand",1 µM,100
C[C@H]1CCN(c2nccc(-c3cnn4ncccc34)n2)C1,binding,1 µM,83
O=C(N1CCS(=O)(=O)CC1)N1C[C@H](c2ccc(OC(F)(F)F)cc2)C[C@H](c2nc(C3CC3)no2)C1,"cell-free assay, competition with immobilised ligand",1 µM,100
CN(C)c1ncc(F)c(-c2cnn3ncccc23)n1,binding,1 µM,69
O=C(O)[C@H]1[C@H](Cn2nnc3ccccc3c2=O)CC[C@@H]1C(=O)c1ccc(OCCC2CCOCC2)cc1,"cell-free assay, competition with immobilised ligand",1 µM,100
